According to ChEMBL document CHEMBL1687788, “Characterization of two newly identified genes, vgaD and vatH, [corrected] conferring resistance to streptogramin A in Enterococcus faecium” (2010):
≈ marks a conversion by molar mass, not a printed value.

What was measured:
Type in all cases: functional
[1] = system: Enterococcus faecium; assay: Antibacterial activity against quinupristin-dalfopristin resistant and ermB gene expressing Enterococcus faecium isolate AS115 containing streptogramin A resistance genes vatG and vgaD isolated from poultry stool samples
How it was run: (§1)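 Isolates were recovered from fecal samples (human, poultry, swine; 2000/2003) or retail meat (2003). Samples were enriched in Enterococcosel broth for 48 h at 37°C, then streaked on Enterococcosel agar containing Q-D at 2 μg/ml to select resistant E. faecium. vatG and vgaD were detected by PCR with gene-specific primers: 30 cycles, annealing at 55°C.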

[2] = system: Enterococcus faecium; assay: Antibacterial activity against quinupristin-dalfopristin resistant Enterococcus faecium isolate ES022 containing streptogramin A resistance genes vatG and vgaD isolated from swine stool samples
[3] = system: Enterococcus faecium; assay: Antibacterial activity against quinupristin-dalfopristin resistant and vanA gene expressing Enterococcus faecium isolate GAV04 containing streptogramin A resistance genes vatG and vgaD isolated from chicken meat samples
[4] = system: Enterococcus faecium; assay: Antibacterial activity against quinupristin-dalfopristin resistant and ermB gene expressing Enterococcus faecium isolate CS121 containing streptogramin A resistance genes vatG and vgaD isolated from poultry stool samples
[5] = system: Enterococcus faecium; assay: Antibacterial activity against quinupristin-dalfopristin resistant and ermB gene expressing Enterococcus faecium isolate CS103 containing streptogramin A resistance genes vatG and vgaD isolated from poultry stool samples
[6] = system: Enterococcus faecium; assay: Antibacterial activity against quinupristin-dalfopristin resistant and ermB and vanA gene expressing Enterococcus faecium isolate C19 containing streptogramin A resistance genes vatG and vgaD isolated from poultry stool samples
[7] = system: Enterococcus faecium; assay: Antibacterial activity against quinupristin-dalfopristin resistant and ermB gene expressing Enterococcus faecium isolate CS106 containing streptogramin A resistance genes vatG and vgaD isolated from poultry stool samples
[8] = system: Enterococcus faecium; assay: Antibacterial activity against quinupristin-dalfopristin resistant and ermB and vanA gene expressing Enterococcus faecium isolate A15 containing streptogramin A resistance genes vatG and vgaD isolated from poultry stool samples; how it was run: as §1
[9] = system: Enterococcus faecium; assay: Antibacterial activity against quinupristin-dalfopristin resistant and ermB gene expressing Enterococcus faecium isolate KS46 containing streptogramin A resistance genes vatG and vgaD isolated from healthy human stool samples
[10] = system: Enterococcus faecium; assay: Antibacterial activity against quinupristin-dalfopristin resistant and ermB gene expressing Enterococcus faecium isolate JS79 containing streptogramin A resistance genes vatG and vgaD isolated from healthy human stool samples
[11] = system: Enterococcus faecium; assay: Antibacterial activity against quinupristin-dalfopristin resistant and ermB gene expressing Enterococcus faecium isolate CS098 containing streptogramin A resistance genes vatG and vgaD isolated from poultry stool samples
[12] = system: Enterococcus faecium; assay: Antibacterial activity against quinupristin-dalfopristin resistant and vanA gene expressing Enterococcus faecium isolate GAV12 containing streptogramin A resistance genes vatG and vgaD isolated from chicken meat samples; how it was run: as §1
[13] = system: Enterococcus faecium; assay: Antibacterial activity against quinupristin-dalfopristin abd erythromycin sensitive aEnterococcus faecium U201 transconjugants receiving ermB genes and vatG gene from quinupristin-dalfopristin resistant Enterococcus faecium isolate
How it was run: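 Transconjugants came from broth mating: donor and recipient overnight M17 cultures were mixed 1:1 into fresh M17 broth for 6 h at 37°C. Selection was on BHI agar with erythromycin (100 μg/ml) and ampicillin (100 μg/ml) for 24 h at 37°C. The erythromycin and Q-D MICs were compared with the donor's.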

SMILES	MIC [1] [µg/mL]	MIC [2] [µg/mL]	MIC [3] [µg/mL]	MIC [4] [µg/mL]	MIC [5] [µg/mL]	MIC [6] [µg/mL]	MIC [7] [µg/mL]	MIC [8] [µg/mL]	MIC [9] [µg/mL]	MIC [10] [µg/mL]	MIC [11] [µg/mL]	MIC [12] [µg/mL]	MIC [13] [µg/mL]
CN[C@H](CC(C)C)C(=O)N[C@H]1C(=O)N[C@@H](CC(N)=O)C(=O)N[C@H]2C(=O)N[C@H]3C(=O)N[C@H](C(=O)N[C@H](C(=O)O)c4cc(O)cc(O)c4-c4cc3ccc4O)[C@H](O)c3ccc(c(Cl)c3)Oc3cc2cc(c3O[C@@H]2O[C@H](CO)[C@@H](O)[C@H](O)[C@H]2O[C@H]2C[C@](C)(N)[C@H](O)[C@H](C)O2)Oc2ccc(cc2Cl)[C@H]1O [VANCOMYCIN]	< 1	< 1	256 (≈ 177 µM)	< 1	< 1	256 (≈ 177 µM)	< 1	256 (≈ 177 µM)	< 1	< 1	< 1	256 (≈ 177 µM)	–
CC[C@H]1OC(=O)[C@H](C)[C@@H](O[C@H]2C[C@@](C)(OC)[C@@H](O)[C@H](C)O2)[C@H](C)[C@@H](O[C@@H]2O[C@H](C)C[C@H](N(C)C)[C@H]2O)[C@](C)(O)C[C@@H](C)C(=O)[C@H](C)[C@@H](O)[C@]1(C)O [ERYTHROMYCIN]	256 (≈ 349 µM)	0.1 (≈ 0.136 µM)	< 1	256 (≈ 349 µM)	256 (≈ 349 µM)	256 (≈ 349 µM)	256 (≈ 349 µM)	256 (≈ 349 µM)	256 (≈ 349 µM)	256 (≈ 349 µM)	256 (≈ 349 µM)	< 1	256 (≈ 349 µM)
